The source made the active and inactive calls. No cut-off for these calls is given here.
Experiments:
Collagenase 3 [1] = target: T1, Collagenase 3 (Homo sapiens, UniProt P45452); test: Inhibition of full length recombinant human MMP13 expressed in mouse NSO cells using fTHP-15 as substrate preincubated for 30 mins followed by substrate addition measured immediately by fluorescence assay
[2] = target: T2, 72 kDa type IV collagenase (Homo sapiens, UniProt P08253); test: Inhibition of recombinant human MMP2 expressed in mouse NSO cells at 200 nM using fTHP-15 as substrate preincubated for 30 mins followed by substrate addition measured immediately by fluorescence assay
Summary of the method: (§1)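 Each enzyme was activated per the supplier's protocol and diluted in EAB (50 mM Tris·HCl pH 7.5, 100 mM NaCl, 10 mM CaCl2, 0.05% Brij-35). Compound was tested at a single 200 nM and preincubated with enzyme for 30 min at 25 °C. Adding fTHP-15 started the reaction, with fluorescence read immediately. Inhibition was scored as percent substrate-to-product conversion after 30 min.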

Neutrophil collagenase [3] = target: T3, Neutrophil collagenase (Homo sapiens, UniProt P22894); test: Inhibition of MMP8 (unknown origin) at 200 nM using fTHP-15 as substrate preincubated for 30 mins followed by substrate addition measured immediately by fluorescence assay; summary of the method: as §1
Collagenase 3 [4] = target: T1, Collagenase 3; test: Inhibition of full length recombinant human MMP13 expressed in mouse NSO cells using varying levels of fTHP-15 as substrate preincubated for 30 mins followed by substrate addition measured immediately by Lineweaver-Burk plot analysis
[5] = target: Angiotensin-converting enzyme (Homo sapiens) (UniProt P12821); test: Inhibition of ACE (unknown origin) at 1 uM relative to control
[6] = target: Angiotensin-converting enzyme 2 (Homo sapiens) (UniProt Q9BYF1); test: Inhibition of ACE2 (unknown origin) at 1 uM relative to control
Chain of Angiotensin-converting enzyme 2 (Homo sapiens) (Q9BYF1 18-805 limits assumed): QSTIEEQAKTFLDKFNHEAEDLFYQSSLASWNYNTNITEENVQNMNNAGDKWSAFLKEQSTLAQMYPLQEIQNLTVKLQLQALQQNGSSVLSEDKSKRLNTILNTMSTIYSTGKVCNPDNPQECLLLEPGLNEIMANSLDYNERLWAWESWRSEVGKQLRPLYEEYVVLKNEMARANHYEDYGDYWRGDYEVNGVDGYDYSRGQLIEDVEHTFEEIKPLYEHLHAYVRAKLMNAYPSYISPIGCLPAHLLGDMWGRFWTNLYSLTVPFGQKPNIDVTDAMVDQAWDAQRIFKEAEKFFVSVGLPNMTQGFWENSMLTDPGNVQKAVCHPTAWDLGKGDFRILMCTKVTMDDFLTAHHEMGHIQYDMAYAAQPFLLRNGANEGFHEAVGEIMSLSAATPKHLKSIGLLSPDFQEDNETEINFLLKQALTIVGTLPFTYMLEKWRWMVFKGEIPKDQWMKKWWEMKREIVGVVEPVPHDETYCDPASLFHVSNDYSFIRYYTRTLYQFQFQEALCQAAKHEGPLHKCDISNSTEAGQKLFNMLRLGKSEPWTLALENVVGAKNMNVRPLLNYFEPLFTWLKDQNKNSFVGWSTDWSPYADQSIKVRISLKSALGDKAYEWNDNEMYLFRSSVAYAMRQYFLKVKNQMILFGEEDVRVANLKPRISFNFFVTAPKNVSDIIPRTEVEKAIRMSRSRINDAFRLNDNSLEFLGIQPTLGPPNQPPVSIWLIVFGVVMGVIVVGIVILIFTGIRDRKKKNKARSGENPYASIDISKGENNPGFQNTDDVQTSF

[7] = target: Disintegrin and metalloproteinase domain-containing protein 10 (Homo sapiens) (UniProt O14672); test: Inhibition of ADAM10 (unknown origin) at 1 uM relative to control
[8] = target: Beta-secretase 1 (Homo sapiens) (UniProt P56817); test: Inhibition of BACE1 (unknown origin) at 1 uM relative to control
Chain of Beta-secretase 1 (Homo sapiens) (P56817 whole entry): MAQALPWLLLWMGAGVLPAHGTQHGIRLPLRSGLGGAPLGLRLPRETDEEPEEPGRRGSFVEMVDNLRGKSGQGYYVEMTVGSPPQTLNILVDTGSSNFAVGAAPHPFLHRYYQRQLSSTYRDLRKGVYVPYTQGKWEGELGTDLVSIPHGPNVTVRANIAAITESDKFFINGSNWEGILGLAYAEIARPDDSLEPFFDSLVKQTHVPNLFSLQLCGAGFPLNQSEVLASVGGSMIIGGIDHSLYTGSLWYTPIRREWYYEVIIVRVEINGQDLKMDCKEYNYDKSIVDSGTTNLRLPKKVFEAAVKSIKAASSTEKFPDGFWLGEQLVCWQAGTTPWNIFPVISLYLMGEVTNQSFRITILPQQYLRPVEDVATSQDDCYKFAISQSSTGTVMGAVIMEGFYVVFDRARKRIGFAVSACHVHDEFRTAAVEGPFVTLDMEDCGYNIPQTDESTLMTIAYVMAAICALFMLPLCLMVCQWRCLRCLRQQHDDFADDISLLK

Caspase-1 (Homo sapiens) = Caspase-1 (Homo sapiens) (UniProt P29466); test: Inhibition of caspase1 (unknown origin) at 1 uM relative to control
Chain of Caspase-1 (Homo sapiens) (P29466 120-297 limits assumed): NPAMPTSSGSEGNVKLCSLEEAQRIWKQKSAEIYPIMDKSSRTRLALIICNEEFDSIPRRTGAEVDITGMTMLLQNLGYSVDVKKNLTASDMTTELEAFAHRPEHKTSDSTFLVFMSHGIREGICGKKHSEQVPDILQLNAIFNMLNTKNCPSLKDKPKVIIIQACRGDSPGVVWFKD
Chain of Caspase-1 (Homo sapiens) (P29466 317-404 limits assumed): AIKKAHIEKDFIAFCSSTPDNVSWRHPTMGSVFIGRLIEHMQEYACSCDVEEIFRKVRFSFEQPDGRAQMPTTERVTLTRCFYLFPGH

Caspase-2 (Homo sapiens) = Caspase-2 (Homo sapiens) (UniProt P42575); test: Inhibition of caspase2 (unknown origin) at 1 uM relative to control
Caspase-3 (Homo sapiens) = Caspase-3 (Homo sapiens) (UniProt P42574); test: Inhibition of caspase3 (unknown origin) at 1 uM relative to control
Chain of Caspase-3 (Homo sapiens) (P42574 29-175 limits assumed): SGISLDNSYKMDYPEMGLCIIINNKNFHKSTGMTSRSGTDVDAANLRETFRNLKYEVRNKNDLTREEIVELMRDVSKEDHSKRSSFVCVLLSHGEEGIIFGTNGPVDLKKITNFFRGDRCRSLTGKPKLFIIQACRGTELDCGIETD
Chain of Caspase-3 (Homo sapiens) (P42574 176-277 limits assumed): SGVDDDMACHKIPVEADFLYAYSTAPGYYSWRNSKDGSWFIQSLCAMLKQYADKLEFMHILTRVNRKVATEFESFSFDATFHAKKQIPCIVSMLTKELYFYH

Caspase-5 (Homo sapiens) = Caspase-5 (Homo sapiens) (UniProt P51878); test: Inhibition of caspase5 (unknown origin) at 1 uM relative to control
Caspase-6 (Homo sapiens) = Caspase-6 (Homo sapiens) (UniProt P55212); test: Inhibition of caspase6 (unknown origin) at 1 uM relative to control
Chain of Caspase-6 (Homo sapiens) (P55212 24-179 limits assumed): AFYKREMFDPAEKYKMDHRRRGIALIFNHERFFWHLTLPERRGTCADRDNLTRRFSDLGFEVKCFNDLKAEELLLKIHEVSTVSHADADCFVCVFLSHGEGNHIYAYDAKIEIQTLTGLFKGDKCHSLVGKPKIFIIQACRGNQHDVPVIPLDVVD
Chain of Caspase-6 (Homo sapiens) (P55212 194-293 limits assumed): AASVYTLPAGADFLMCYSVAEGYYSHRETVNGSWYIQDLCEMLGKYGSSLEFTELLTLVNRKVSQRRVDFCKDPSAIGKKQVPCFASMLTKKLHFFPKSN

Caspase-7 (Homo sapiens) = Caspase-7 (Homo sapiens) (UniProt P55210); test: Inhibition of caspase7 (unknown origin) at 1 uM relative to control
[9] = target: Cathepsin D (Homo sapiens) (UniProt P07339); test: Inhibition of cathepsin-D (unknown origin) at 1 uM relative to control
[10] = target: Cathepsin K (Homo sapiens) (UniProt P43235); test: Inhibition of cathepsin-K (unknown origin) at 1 uM relative to control
[11] = target: Procathepsin L (Homo sapiens) (UniProt P07711); test: Inhibition of cathepsin-L (unknown origin) at 1 uM relative to control
Chain of Procathepsin L (Homo sapiens) (P07711 114-333 limits assumed): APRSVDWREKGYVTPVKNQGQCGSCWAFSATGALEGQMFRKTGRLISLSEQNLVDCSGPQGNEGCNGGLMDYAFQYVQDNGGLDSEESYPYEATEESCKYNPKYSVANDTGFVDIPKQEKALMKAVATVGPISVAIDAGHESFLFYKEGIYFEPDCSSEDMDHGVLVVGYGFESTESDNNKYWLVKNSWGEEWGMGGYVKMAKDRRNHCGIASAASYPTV

[12] = target: Cathepsin S (Homo sapiens) (UniProt P25774); test: Inhibition of cathepsin-S (unknown origin) at 1 uM relative to control
Chain of Cathepsin S (Homo sapiens) (P25774 115-331 limits assumed): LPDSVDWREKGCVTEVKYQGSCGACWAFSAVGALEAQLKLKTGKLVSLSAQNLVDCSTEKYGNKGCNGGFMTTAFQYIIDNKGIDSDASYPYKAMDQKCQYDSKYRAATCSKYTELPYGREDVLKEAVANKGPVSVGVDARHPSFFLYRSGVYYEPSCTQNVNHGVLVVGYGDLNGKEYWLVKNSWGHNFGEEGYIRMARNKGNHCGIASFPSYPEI

[13] = target: Coagulation factor X (Homo sapiens) (UniProt P00742); test: Inhibition of factor10a (unknown origin) at 1 uM relative to control
Furin (Homo sapiens) = Furin (Homo sapiens) (UniProt P09958); test: Inhibition of furin (unknown origin) at 1 uM relative to control
[14] = target: Insulin-degrading enzyme (Homo sapiens) (UniProt P14735); test: Inhibition of IDE (unknown origin) at 1 uM relative to control
Chain of Insulin-degrading enzyme (Homo sapiens) (P14735 whole entry): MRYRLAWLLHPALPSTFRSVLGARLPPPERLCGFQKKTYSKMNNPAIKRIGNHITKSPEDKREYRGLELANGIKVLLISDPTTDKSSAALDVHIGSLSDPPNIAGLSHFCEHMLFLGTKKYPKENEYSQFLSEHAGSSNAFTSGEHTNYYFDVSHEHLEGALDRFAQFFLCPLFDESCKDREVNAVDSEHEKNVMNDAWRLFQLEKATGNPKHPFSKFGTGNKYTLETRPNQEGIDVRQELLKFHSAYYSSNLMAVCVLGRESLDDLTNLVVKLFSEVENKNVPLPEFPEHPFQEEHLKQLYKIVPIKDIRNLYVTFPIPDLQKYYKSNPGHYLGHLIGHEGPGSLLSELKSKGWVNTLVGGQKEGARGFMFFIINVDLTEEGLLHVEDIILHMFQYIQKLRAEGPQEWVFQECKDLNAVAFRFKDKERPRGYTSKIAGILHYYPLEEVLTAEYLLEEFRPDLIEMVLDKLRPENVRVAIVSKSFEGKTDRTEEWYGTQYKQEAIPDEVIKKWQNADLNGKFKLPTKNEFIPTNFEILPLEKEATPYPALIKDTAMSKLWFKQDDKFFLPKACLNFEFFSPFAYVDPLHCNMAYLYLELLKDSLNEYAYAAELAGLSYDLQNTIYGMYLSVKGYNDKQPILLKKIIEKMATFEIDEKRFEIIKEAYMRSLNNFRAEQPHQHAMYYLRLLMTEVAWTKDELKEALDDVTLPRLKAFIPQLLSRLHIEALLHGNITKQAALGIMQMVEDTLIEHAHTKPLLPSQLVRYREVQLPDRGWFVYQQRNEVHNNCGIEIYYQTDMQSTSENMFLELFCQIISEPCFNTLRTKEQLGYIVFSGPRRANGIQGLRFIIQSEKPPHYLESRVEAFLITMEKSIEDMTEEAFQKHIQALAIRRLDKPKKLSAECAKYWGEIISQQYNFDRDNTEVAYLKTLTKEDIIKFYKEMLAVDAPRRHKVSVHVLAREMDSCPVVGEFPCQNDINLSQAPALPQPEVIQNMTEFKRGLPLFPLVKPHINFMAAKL

[15] = target: Matrilysin (Homo sapiens) (UniProt P09237); test: Inhibition of MMP7 (unknown origin) at 1 uM relative to control
Chain of Matrilysin (Homo sapiens) (P09237 whole entry): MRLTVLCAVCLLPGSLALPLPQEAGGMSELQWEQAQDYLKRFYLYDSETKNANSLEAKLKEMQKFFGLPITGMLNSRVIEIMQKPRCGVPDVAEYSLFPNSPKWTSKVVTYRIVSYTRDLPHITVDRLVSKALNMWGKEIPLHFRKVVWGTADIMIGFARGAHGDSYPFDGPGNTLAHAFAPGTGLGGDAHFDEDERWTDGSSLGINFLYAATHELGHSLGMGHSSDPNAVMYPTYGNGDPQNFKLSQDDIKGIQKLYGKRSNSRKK

[16] = target: Neprilysin (Homo sapiens) (UniProt P08473); test: Inhibition of neprilysin (unknown origin) at 1 uM relative to control
[17] = target: Disintegrin and metalloproteinase domain-containing protein 17 (Homo sapiens) (UniProt P78536); test: Inhibition of TACE (unknown origin) at 1 uM relative to control
Chain of Disintegrin and metalloproteinase domain-containing protein 17 (Homo sapiens) (P78536 whole entry, the tested form may be a part): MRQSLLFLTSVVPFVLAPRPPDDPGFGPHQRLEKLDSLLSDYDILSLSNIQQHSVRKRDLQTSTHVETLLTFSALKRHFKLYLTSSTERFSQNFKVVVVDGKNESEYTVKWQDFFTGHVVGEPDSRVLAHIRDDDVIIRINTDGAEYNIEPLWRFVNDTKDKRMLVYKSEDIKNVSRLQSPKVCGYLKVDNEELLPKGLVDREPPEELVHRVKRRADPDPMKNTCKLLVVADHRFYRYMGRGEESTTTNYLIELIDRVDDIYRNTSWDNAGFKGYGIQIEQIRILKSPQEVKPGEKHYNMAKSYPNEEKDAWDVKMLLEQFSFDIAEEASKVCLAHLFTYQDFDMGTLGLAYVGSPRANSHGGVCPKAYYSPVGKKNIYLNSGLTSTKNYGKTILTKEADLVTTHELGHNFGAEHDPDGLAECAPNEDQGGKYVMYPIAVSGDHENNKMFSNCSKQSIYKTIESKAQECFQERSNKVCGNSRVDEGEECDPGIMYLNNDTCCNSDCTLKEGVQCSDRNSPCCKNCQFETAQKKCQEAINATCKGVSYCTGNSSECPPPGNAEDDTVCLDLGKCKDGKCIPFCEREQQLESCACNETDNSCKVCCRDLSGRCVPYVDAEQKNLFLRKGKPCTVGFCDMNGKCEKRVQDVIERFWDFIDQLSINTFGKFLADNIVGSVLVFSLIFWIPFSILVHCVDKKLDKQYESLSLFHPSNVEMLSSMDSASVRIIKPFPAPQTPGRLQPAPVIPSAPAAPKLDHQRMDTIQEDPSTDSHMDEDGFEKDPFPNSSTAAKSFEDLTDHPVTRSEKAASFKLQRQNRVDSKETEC

[18] = target: Prothrombin (Homo sapiens) (UniProt P00734); test: Inhibition of thrombin (unknown origin) at 1 uM relative to control
[19] = target: Urokinase-type plasminogen activator (Homo sapiens) (UniProt P00749); test: Inhibition of uPA (unknown origin) at 1 uM relative to control
[20] = target: T2, 72 kDa type IV collagenase; test: Inhibition of recombinant human MMP2 expressed in mouse NSO cells using fTHP-15 as substrate preincubated for 30 mins followed by substrate addition measured immediately by fluorescence assay
Neutrophil collagenase [21] = target: T3, Neutrophil collagenase; test: Inhibition of MMP8 (unknown origin) using fTHP-15 as substrate preincubated for 30 mins followed by substrate addition measured immediately by fluorescence assay
[22] = target: Matrix metalloproteinase-9 (Homo sapiens, UniProt P14780); test: Inhibition of MMP9 (unknown origin) using fTHP-15 as substrate preincubated for 30 mins followed by substrate addition measured immediately by fluorescence assay
[23] = target: Matrix metalloproteinase-14 (Homo sapiens, UniProt P50281); test: Inhibition of recombinant human MMP14 using fTHP-15 as substrate preincubated for 30 mins followed by substrate addition measured immediately by fluorescence assay

With `CNC(=O)[C@@H](NC(=O)c1ccc(-c2ccc(CSc3nc4c(c(=O)[nH]3)CCC4)cc2)o1)C(C)C` the IC50 (Collagenase 3 [1]) was 9.4 nM, the inhibition [2] was “Active” and the inhibition (Neutrophil collagenase [3]) was “Active”.

With `CC(C)[C@@H](NS(=O)(=O)c1ccc(-c2ccc(CSc3nc4c(c(=O)[nH]3)CCC4)cc2)cc1)C(=O)O` the IC50 (Collagenase 3 [1]) was 7 nM.

With `CNC(=O)[C@H](NC(=O)c1ccc(-c2ccc(CSc3nc4c(c(=O)[nH]3)CCC4)cc2)o1)C(C)C` the IC50 (Collagenase 3 [1]) was 356 nM.

With `Cc1ccc(CSc2nc(O)c3c(n2)CCC3)cc1` the Ki (Collagenase 3 [4]) was 800 nM.

Molecule `NCCNS(=O)(=O)c1ccc(-c2ccc(CSc3nc4c(c(=O)[nH]3)CCC4)cc2)cc1` has an inhibition [5] of 7%, an inhibition [6] of 1% and an inhibition [7] of 0%. For the same molecule, the inhibition [8] was 1%, the inhibition (Caspase-1 (Homo sapiens)) was 1% and the inhibition (Caspase-2 (Homo sapiens)) was 0%. The inhibition (Caspase-3 (Homo sapiens)) was 0%, the inhibition (Caspase-5 (Homo sapiens)) was 0% and the inhibition (Caspase-6 (Homo sapiens)) was 0%. For the same molecule, the inhibition (Caspase-7 (Homo sapiens)) was 1%, the inhibition [9] was 3% and the inhibition [10] was 0%. For the same molecule, the inhibition [11] was 9%, the inhibition [12] was 12% and the inhibition [13] was 3%. It also gave an inhibition (Furin (Homo sapiens)) of 0%, an inhibition [14] of 0% and an inhibition [15] of 7%. The inhibition [16] was 3%, the inhibition [17] was 4% and the inhibition [18] was -3%. It also gave an inhibition [19] of 3%.

Work on `O=c1[nH]c(SCc2ccc(-c3ccc(S(=O)(=O)NCCO)cc3)cc2)nc2c1CCC2` yielded an IC50 [20] of over 5 µM, an IC50 (Neutrophil collagenase [21]) of over 5 µM and an IC50 [22] of over 10 µM. It also gave an IC50 [23] of over 10 µM.

`CNC(=O)[C@@H](NC(=O)c1ccc(-c2ccc(CSc3nc4c(c(=O)[nH]3)CCC4)c(F)c2)o1)C(C)C` showed an inhibition [5] of 0%, an inhibition [6] of 0% and an inhibition [7] of 0%. The inhibition [8] was 0%, the inhibition (Caspase-1 (Homo sapiens)) was 0% and the inhibition (Caspase-2 (Homo sapiens)) was 0%. For the same molecule, the inhibition (Caspase-3 (Homo sapiens)) was 0%, the inhibition (Caspase-5 (Homo sapiens)) was 0% and the inhibition (Caspase-6 (Homo sapiens)) was 0%. For the same molecule, the inhibition (Caspase-7 (Homo sapiens)) was 8%, the inhibition [9] was 0% and the inhibition [10] was 2%. For the same molecule, the inhibition [11] was 7%, the inhibition [12] was 2% and the inhibition [13] was 0%. The inhibition (Furin (Homo sapiens)) was 0%, the inhibition [14] was 0% and the inhibition [15] was 4%. The inhibition [16] was -6%, the inhibition [17] was -3% and the inhibition [18] was -8%. For the same molecule, the inhibition [19] was 1%.
